Series [1] in a line: Cytotoxicity against human Kelly cells assessed as inhibition of cell viability incubated for 72 hrs by MTT assay. Type of series: functional, cell-based. An outline of the steps:
(§1)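 MTT assay. Cells were seeded and, after 24 h, treated for 72 h with graded concentrations: 0–400, 0–50 or 0–100 μM depending on compound, with aprepitant at 0–100 μM. Media were DMEM for SH-SY5Y, DMEM/F12 for RPE-1 and RPMI for Kelly, each with 10% FBS, at 37 °C and 5% CO2.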
(Tetrazolium dyes change colour on reduction, which living cells bring about.)

Another series has as its system SH-SY5Y. The experiment in a line: Cytotoxicity against human SH-SY5Y cells assessed as inhibition of cell viability incubated for 72 hrs by MTT assay. Type of series: functional, cell-based. In short, it runs like this:
as §1

Series [2] can be described thus: Cytotoxicity against human RPE-1 cells assessed as inhibition of cell viability incubated for 72 hrs by MTT assay. Type of series: toxicity, cell-based. Particulars: RPE-1 cells (TERT-RPE1). An outline of the steps: as §1
Series [3] in a line: Selectivity index, ratio of IC50 for human RPE-1 cells to IC50 for human Kelly cells. An outline of the steps:
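Selectivity index is IC50 in nonmalignant RPE-1 divided by IC50 in the cancer line (Kelly or SH-SY5Y). The index was calculated in each individual experiment and then averaged.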

Series [4] concerns Kelly. The experiment in a line: Induction of cell cycle arrest at S phase in human Kelly cells at 15 uM incubated for 48 hrs by flow cytometry. Type of series: functional, cell-based. In short, it runs like this:
(§2)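 For cell cycle analysis, Kelly cells were treated 48 h with analogs at 20 or 40 μM or aprepitant at 15 μM. Cells were then harvested, fixed and stained with PI/RNase. G0/G1, S and G2/M fractions were measured by flow cytometry; mean ± SEM, n = 3 independent experiments.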
(In flow cytometry, cells or beads pass a laser one at a time.)

For series [5], the system named is Kelly. The experiment in a line: Induction of cell cycle arrest at G2/M phase in human Kelly cells at 15 uM incubated for 48 hrs by flow cytometry. Type of series: functional, cell-based. In short, it runs like this:
as §2

Each structure is given as a SMILES string. The source made the active and inactive calls. The calls are words filed in the database; no cut-off is given here.

Turning to `C[C@@H](O[C@@H]1O[C@H](CO)[C@@H](O)[C@H](N=[N+]=[N-])[C@H]1OCc1ccc(F)cc1)c1cc(C(F)(F)F)cc(C(F)(F)F)c1`, in series [1], the IC50 (in general, the concentration at which inhibition is half-maximal) came out at 16.8 µM.
Turning to `C[C@@H](O[C@H]1O[C@@H]2CO[C@@H](c3ccccc3)O[C@@H]2[C@H](O)[C@H]1OCc1ccc(F)cc1)c1cc(C(F)(F)F)cc(C(F)(F)F)c1`, the concentration for half-maximal inhibition (IC50) came to 112 µM in series [1] and 128 µM in the series with SH-SY5Y.
With `C[C@@H](O[C@H]1O[C@H](CO)[C@@H](O)[C@H](N=[N+]=[N-])[C@H]1OCc1ccc(F)cc1)c1cc(C(F)(F)F)cc(C(F)(F)F)c1`, in series [1], the half-inhibitory concentration (IC50) was determined as 88.4 µM.
As to `C[C@@H](O[C@@H]1O[C@@H]2CO[C@@H](c3ccccc3)O[C@@H]2[C@H](O)[C@H]1OCc1ccc(F)cc1)c1cc(C(F)(F)F)cc(C(F)(F)F)c1`, in series [1], the IC50 came out at 48.5 µM. The IC50 at 72 h in series [2] is 251 µM. For the same compound, the “Ratio IC50” value in series [3] stood at 4.6.
With `C[C@@H](O[C@H]1O[C@@H]2CO[C@@H](c3ccccc3)O[C@H]2[C@H](N=[N+]=[N-])[C@H]1OCc1ccc(F)cc1)c1cc(C(F)(F)F)cc(C(F)(F)F)c1`, in series [1], the half-inhibitory concentration (IC50) is 234 µM.
Take `C[C@@H](O[C@H]1O[C@@H]2CO[C@@H](c3ccccc3)O[C@H]2[C@H](N)[C@H]1OCc1ccc(F)cc1)c1cc(C(F)(F)F)cc(C(F)(F)F)c1`: in series [1], the 50% inhibitory concentration (IC50) was found to be 6.3 µM. The IC50 at 72 h in series [2] was 92.3 µM. Also, the “Ratio IC50” value in series [3] is 14.7.
In the case of `C[C@@H](O[C@@H]1O[C@@H]2CO[C@@H](c3ccccc3)O[C@H]2[C@H](N=[N+]=[N-])[C@H]1OCc1ccc(F)cc1)c1cc(C(F)(F)F)cc(C(F)(F)F)c1`, the IC50 in series [1] turned out to be 107 µM.
As for `C[C@@H](O[C@H]1O[C@H](CO)[C@@H](O)[C@H](N)[C@H]1OCc1ccc(F)cc1)c1cc(C(F)(F)F)cc(C(F)(F)F)c1`, the IC50 in series [1] amounted to 33.6 µM. Moreover, the IC50 at 72 h in series [2] was 146 µM. In addition, the “Ratio IC50” value in series [3] is 4.3.
As for `C[C@@H](O[C@H]1OCCN(Cc2n[nH]c(=O)[nH]2)[C@H]1c1ccc(F)cc1)c1cc(C(F)(F)F)cc(C(F)(F)F)c1` [APREPITANT], the IC50 in series [1] stood at 15.1 µM. Moreover, the IC50 at 72 h in series [2] was 176 µM. Besides, the “Ratio IC50” value in series [3] was found to be 11.7. Moreover, in the series with Kelly [4], the result was Active. Further, the outcome in the series on Kelly [5] was inactive.

The values are drawn from ChEMBL document CHEMBL5537144, “Biological evaluation of carbohydrate-based aprepitant analogs for neuroblastoma treatment” (Eur J Med Chem, 2024).
